Experiments:
Yellow fever virus [1] = test: Antiviral activity against Yellow fever virus 17D expressing IRES-luciferase gene infected in BHK cells assessed as inhibition of viral production after 36 hrs by luciferase reporter assay relative to control; type: functional
In short: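 Controls: uninfected, infected, and DMSO-treated infected cells. After ~36 h at 37 °C, 5% CO2, cells lysed and firefly luciferase luminescence read. IC50 from nonlinear regression versus DMSO-treated infected cells.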

[2] = Growth inhibition of BHK15 cells after 36 hrs by XTT assay; type: cell-based, Mesocricetus auratus; conditions: hamster
In short: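 Uninfected confluent BHK-15 cells (MEM, 10% FBS) overlaid with serial compound dilutions from DMSO stocks, ~36 h at 37 °C, 5% CO2. Medium replaced, XTT substrate added, 2 h at 37 °C, then OD450 read. GI50 calculated relative to cells given 1% DMSO.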

Yellow fever virus [3] = test: Antiviral activity against Yellow fever virus 17D expressing IRES-luciferase gene infected in BHK cells assessed as inhibition of viral production at 50 uM after 36 hrs by luciferase reporter assay; type: functional, cell-based
[4] = Therapeutic index, ratio of GI50 for BHK15 cells to EC50 for Yellow fever virus 17D; type: cell-based; conditions: hamster, read-out: TI
[5] = Half life in rat plasma; type: ADME
In short: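 Reconstituted lyophilized rat plasma warmed 15 min at 37 °C, diluted with 0.01 M saline to 80% plasma, then warmed 5 min more. Compound in DMSO added; mixture kept at 37 °C. Timed aliquots quenched in methanol and centrifuged; supernatants analysed by C18 HPLC (85:15 methanol/water, room temperature). Half-life from regression of concentration versus time.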

CN(C)C(=O)c1sc(-c2ccc(Cl)cc2)nc1C(Br)Br
inhibition (INH) (Yellow fever virus [1]): 93.2% | GI50 at 36 h [2]: 163 µM | EC50 (Yellow fever virus [3]): 20000 nM

COC(=O)c1sc(-c2ccc(Cl)cc2)nc1C(C)(C)C
inhibition (INH) (Yellow fever virus [1]): 20.9%

CNC(=O)c1sc(-c2ccc(Cl)cc2)nc1C(Br)Br
inhibition (INH) (Yellow fever virus [1]): 99.7% | GI50 at 36 h [2]: 74.6 µM | EC50 (Yellow fever virus [3]): 1800 nM

CCOC(=O)c1sc(-c2ccc(Cl)cc2)nc1-c1ccco1
inhibition (INH) (Yellow fever virus [1]): 50.3% | GI50 at 36 h [2]: 465 µM | EC50 (Yellow fever virus [3]): 311000 nM

Cc1noc(-c2sc(-c3ccc(Cl)cc3)nc2C=O)n1
inhibition (INH) (Yellow fever virus [1]): 99.6% | GI50 at 36 h [2]: 163 µM | EC50 (Yellow fever virus [3]): 26500 nM

CCN(CC)C(=O)c1sc(-c2ccc(Cl)cc2)nc1C(Br)Br
inhibition (INH) (Yellow fever virus [1]): 99.8% | GI50 at 36 h [2]: 63.5 µM | EC50 (Yellow fever virus [3]): 13700 nM

COC(=O)c1sc(-c2ccc(Cl)cc2)nc1CS(C)(=O)=O
inhibition (INH) (Yellow fever virus [1]): -74.7%

COC(=O)c1nc(-c2ccc(Cl)cc2)sc1C(=O)N(C)C
inhibition (INH) (Yellow fever virus [1]): 74% | GI50 at 36 h [2]: 99.7 µM | EC50 (Yellow fever virus [3]): 51000 nM

COC(=O)c1sc(-c2ccc(Cl)cc2)nc1C=O
inhibition (INH) (Yellow fever virus [1]): 99.9% | GI50 at 36 h [2]: 36.4 µM | EC50 (Yellow fever virus [3]): 42800 nM

COC(=O)c1nc(-c2ccc(Cl)cc2)sc1C(=O)OC
inhibition (INH) (Yellow fever virus [1]): 30.1%

COC(=O)c1nc(-c2ccc(Cl)cc2)sc1-c1nc(C)no1
inhibition (INH) (Yellow fever virus [1]): 1.5%

CSC(=O)c1sc(-c2ccc(Cl)cc2)nc1C(Br)Br
inhibition (INH) (Yellow fever virus [1]): 99.6% | GI50 at 36 h [2]: 369 µM | EC50 (Yellow fever virus [3]): 1400 nM | selectivity ratio [4]: 256 | half-life [5]: 1480 min

O=C(N[C@@H]1OC(CO)C(O)[C@H](O)[C@H]1O)c1sc(-c2ccc(Cl)cc2)nc1C(Br)Br (single isomer, unassigned)
inhibition (INH) (Yellow fever virus [1]): 43.4%

COCc1nc(-c2ccc(Cl)cc2)sc1C(=O)N(C)C
inhibition (INH) (Yellow fever virus [1]): 11.3%

COC(=O)c1sc(-c2ccc(Cl)cc2)nc1C(Br)Br
inhibition (INH) (Yellow fever virus [1]): 99.6% | GI50 at 36 h [2]: 222 µM | EC50 (Yellow fever virus [3]): 2800 nM | selectivity ratio [4]: 79 | half-life [5]: 84.9 min

CCNC(=O)c1sc(-c2ccc(Cl)cc2)nc1C(Br)Br
inhibition (INH) (Yellow fever virus [1]): 99.9% | GI50 at 36 h [2]: 33.3 µM | EC50 (Yellow fever virus [3]): 2700 nM

COCc1nc(-c2ccc(Cl)cc2)sc1C(=O)OC
inhibition (INH) (Yellow fever virus [1]): 38.1% | GI50 at 36 h [2]: 388 µM | EC50 (Yellow fever virus [3]): 158000 nM

CNC(=O)c1sc(-c2ccc(Cl)cc2)nc1C=O
inhibition (INH) (Yellow fever virus [1]): 37.5%

CCSC(=O)c1sc(-c2ccc(Cl)cc2)nc1C(Br)Br
inhibition (INH) (Yellow fever virus [1]): 99.7% | GI50 at 36 h [2]: 81.4 µM | EC50 (Yellow fever virus [3]): 1600 nM

C=CCNC(=O)c1sc(-c2ccc(Cl)cc2)nc1C(Br)Br
inhibition (INH) (Yellow fever virus [1]): 99.9% | GI50 at 36 h [2]: 40.8 µM | EC50 (Yellow fever virus [3]): 1600 nM

O=C(NCCO)c1sc(-c2ccc(Cl)cc2)nc1C(Br)Br
inhibition (INH) (Yellow fever virus [1]): 99.8% | GI50 at 36 h [2]: 40.8 µM | EC50 (Yellow fever virus [3]): 2900 nM

CC(=O)c1sc(-c2ccc(Cl)cc2)nc1C(Br)Br
inhibition (INH) (Yellow fever virus [1]): 99.9% | GI50 at 36 h [2]: 83.5 µM | EC50 (Yellow fever virus [3]): 1300 nM

C#CCNC(=O)c1sc(-c2ccc(Cl)cc2)nc1C(Br)Br
inhibition (INH) (Yellow fever virus [1]): 99.7% | GI50 at 36 h [2]: 23.9 µM | EC50 (Yellow fever virus [3]): 1700 nM

O=C(NC[C@@H](O)CO)c1sc(-c2ccc(Cl)cc2)nc1C(Br)Br
inhibition (INH) (Yellow fever virus [1]): 99.9% | GI50 at 36 h [2]: 158 µM | EC50 (Yellow fever virus [3]): 1100 nM

COC(=O)c1sc(-c2ccc(Cl)cc2)nc1C#N
inhibition (INH) (Yellow fever virus [1]): 7.8%

COC(=O)c1sc(-c2ccc(Cl)cc2)nc1C(C)C
inhibition (INH) (Yellow fever virus [1]): 14.7% | GI50 at 36 h [2]: 49.6 µM | EC50 (Yellow fever virus [3]): 58700 nM

CN(C)C(=O)c1sc(-c2ccc(Cl)cc2)nc1C=O
inhibition (INH) (Yellow fever virus [1]): 5.5%

CONC(=O)c1sc(-c2ccc(Cl)cc2)nc1C(Br)Br
inhibition (INH) (Yellow fever virus [1]): 93.6% | GI50 at 36 h [2]: 81.4 µM | EC50 (Yellow fever virus [3]): 1700 nM

COC(=O)c1sc(-c2ccc(Cl)cc2)nc1C(Cl)Cl
inhibition (INH) (Yellow fever virus [1]): 99.9% | GI50 at 36 h [2]: 34.1 µM | EC50 (Yellow fever virus [3]): 52800 nM

CC(C)OC(=O)c1sc(-c2ccc(Cl)cc2)nc1C(Br)Br
inhibition (INH) (Yellow fever virus [1]): 84.4% | GI50 at 36 h [2]: 372 µM | EC50 (Yellow fever virus [3]): 19900 nM

COC(=O)c1sc(-c2ccc(Cl)cc2)nc1CBr
inhibition (INH) (Yellow fever virus [1]): 99.9% | GI50 at 36 h [2]: 74.6 µM | EC50 (Yellow fever virus [3]): 1600 nM

CCc1nc(-c2ccc(Cl)cc2)sc1C(=O)OC
inhibition (INH) (Yellow fever virus [1]): -56.7%

CNC(=O)c1sc(-c2ccc(Cl)cc2)nc1COC
inhibition (INH) (Yellow fever virus [1]): 99.7% | GI50 at 36 h [2]: 50.8 µM | EC50 (Yellow fever virus [3]): 2900 nM

CN(C)/C=C/C(=O)c1sc(-c2ccc(Cl)cc2)nc1C(Br)Br
inhibition (INH) (Yellow fever virus [1]): 99.8% | GI50 at 36 h [2]: 38.2 µM | EC50 (Yellow fever virus [3]): 11400 nM

CCOC(=O)c1sc(-c2ccc(Cl)cc2)nc1C(Br)Br
inhibition (INH) (Yellow fever virus [1]): 98.1% | GI50 at 36 h [2]: 94.6 µM | EC50 (Yellow fever virus [3]): 8700 nM

NC(=O)c1sc(-c2ccc(Cl)cc2)nc1C(Br)Br
inhibition (INH) (Yellow fever virus [1]): 99.8% | GI50 at 36 h [2]: 99.7 µM | EC50 (Yellow fever virus [3]): 1700 nM

Source: ChEMBL document CHEMBL1765083, “Design, synthesis, and biological evaluation of thiazoles targeting flavivirus envelope proteins” (J Med Chem, 2011)
